According to publication PMC3600638 (Biomaterials, 2013):
Structures can show the parent of a compound that is named as a salt.

What was measured:
[1] = tested on: BxPC-3 cells; assay: In vitro caspase-3/7 activation; type: cell-based, human; details: 1.8 μM, 48 h
Procedure, shortened: (§1)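 H460 or BxPC-3 cells grown in RPMI-1640 with 10% FBS at 37°C and 5% CO₂. 2×10⁵ cells per well in 6-well plates, exposed to 1.8 μM test compound for 48 h. Lysed in RIPA buffer with protease inhibitors, protein measured by BCA, and 40 μg protein assayed with a commercial caspase-3/7 activity kit.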

[2] = tested on: BxPC-3 xenografts; assay: In vivo caspase-3/7 activation in tumors; parameters: species or system nude mice; details: 3 daily IV injections, 7.5 μmol/Kg, 24 h after last injection
Procedure, shortened: (§2)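 Female nude mice, 6–8 weeks old, with s.c. right-flank xenografts (5×10⁶ cells in PBS), n=3. Three daily IV doses of 7.5 μmol/Kg; tumors taken 24 h after the last dose. Tissue homogenised and sonicated in RIPA with protease inhibitors, spun 14,000 rpm for 10 min at 4°C. 40 μg protein (BCA) assayed with a caspase-3/7 kit.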

[3] = tested on: BxPC-3 cells; assay: In vitro cell viability; type: cell-based, human; details: 48 h, MTT
Procedure, shortened: (§3)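 Cells seeded at 1×10⁴ per well in 96-well plates. A range of test compound concentrations was added at 30% confluence, then 48 h at 37°C. MTT at 0.5 mg/mL final for 4 h at 37°C, formazan dissolved in DMSO, A570 read. Viability expressed as % of untreated cells; IC50 derived; mean ± S.D., n=3.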

[4] = Pharmacokinetic profile; type: in vivo, nude mice; details: IV bolus, H460 xenograft model
Procedure, shortened: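 Nanoparticles co-loaded with trace ³H-CTP as a marker of entrapped drug, given as an IV bolus to nude mice bearing H460 tumors. 30 μL blood drawn from the orbital venous plexus at 20 min, 1, 2, 4, 8 and 24 h, bleached with 30% H₂O₂ and counted by liquid scintillation. %ID in blood calculated with the initial value set at 100%; PK parameters from a non-compartmental fit.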

[5] = tested on: BxPC-3 subcutaneous tumors; assay: Tumor growth inhibition study; type: in vivo, nude mice; details: BxPC-3 xenograft, 4 IV injections every other day, 7.5 μmol/Kg
Procedure, shortened: (§4)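 Female nude mice, 6–8 weeks old, inoculated s.c. with 5×10⁶ cells. Dosing began day 12 at 150–200 mm³ tumor volume, mice randomised into 6 groups (n=5). IV injections every other day ×4 at 7.5 μmol/Kg. Calipers every other day, V = 0.5×W²×L; body weight recorded every other day; mice euthanised when a tumor reached 20 mm.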

[6] = tested on: H460 xenografts; assay: In vivo caspase-3/7 activation in tumors; parameters: species or system nude mice; details: 3 daily IV injections, 7.5 μmol/Kg, 24 h after last injection
Procedure, shortened: as §2

[7] = tested on: BxPC-3 xenografts; assay: Western blot of tumor lysates; type: in vivo, nude mice; details: 3 daily IV injections
Procedure, shortened: (§5)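 Tumors from xenograft-bearing nude mice harvested 24 h after three daily IV injections; RIPA lysates prepared. 40 μg protein per lane on 4–12% SDS-PAGE, transferred to PVDF, blocked 1 h in 5% milk. Mouse monoclonal PARP-1 and rabbit polyclonal cyclin D1 antibodies (1:500) overnight at 4°C. β-actin (1:4000) as loading control; secondaries 1:4000 for 1 h; ECL detection.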

[8] = tested on: H460 cells; assay: In vitro cell viability; type: cell-based, human; details: 48 h, MTT
Procedure, shortened: as §3

[9] = tested on: H460 xenografts; assay: Western blot of tumor lysates; type: in vivo, nude mice; details: 3 daily IV injections
Procedure, shortened: as §5

[10] = tested on: H460 cells; assay: In vitro caspase-3/7 activation; type: cell-based, human; details: 1.8 μM, 48 h
Procedure, shortened: as §1

[11] = tested on: H460 subcutaneous tumors; assay: Tumor growth inhibition study; type: in vivo, nude mice; details: H460 xenograft, 4 IV injections every other day, 7.5 μmol/Kg
Procedure, shortened: as §4

[12] = tested on: H460 cells; assay: In vitro cellular uptake of NBD-labeled LCPs; type: cell-based, human; details: pre-incubation with 50 μM haloperidol for 1 h

SMILES | in vitro caspase-3/7 activity [1] | caspase-3/7 activity in tumors [2] | cell viability [3] | AUMC [4] [h^2·%] | tumor growth inhibition [5] | caspase-3/7 activity in tumors [6] | cleaved PARP in tumors [7] | cell viability [8] | cleaved PARP in tumors [9] | in vitro caspase-3/7 activity [10] | tumor growth inhibition [11] | effect on cellular uptake of AA-modified LCP [12]
Nc1ccn([C@@H]2O[C@H](COP(=O)(O)OP(=O)(O)OP(=O)(O)O)[C@@H](O)C2(F)F)c(=O)n1 [GTP, Gemcitabine triphosphate tris(triethylammonium) salt] | significantly higher than the control | did not elicit caspase activity in vivo | decreased the cell viability | 25.34 | limited therapeutic effects | did not elicit caspase activity in vivo | did not induce PARP elevation | decreased the cell viability | did not induce PARP elevation | significantly higher than the control | limited therapeutic effects | 
Nc1ccn([C@@H]2O[C@H](CO)[C@@H](O)C2(F)F)c(=O)n1 [Gem, 2′, 2′-difluoro 2′-deoxycytidine] | significantly higher than the control | did not elicit caspase activity in vivo | decreased the cell viability |  | limited therapeutic effects | did not elicit caspase activity in vivo | did not induce PARP elevation | decreased the cell viability | did not induce PARP elevation | significantly higher than the control | limited therapeutic effects | 
O=C(CCCN1CCC(O)(c2ccc(Cl)cc2)CC1)c1ccc(F)cc1 [haloperidol] |  |  |  |  |  |  |  |  |  |  |  | significantly reduced the cellular uptake of AA-modified LCP
